In publication PMC4576993 (Leukemia, 2011):

Test system: phosphorylated H2AX (γH2AX) in peripheral blood blasts
Test: γH2AX in patient peripheral blood blasts by flow cytometry
Assay type: in vivo, human
Summary of the method: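 Peripheral blood blasts from 10 weekly-schedule patients were sampled on days 1 and 8, predose and 2 h postdose. Ficoll-enriched cells were fixed in 70% ethanol at 4 °C and stained in TBS/4% FBS/0.1% Triton X-100. Primary was anti-phospho-Ser139 H2AX or IgG1 isotype (1:500, 2 h), then Alexa488 anti-mouse (1:200, 1 h) with 5 μg/ml RNase, then 2% formaldehyde. Flow cytometry used […]. %γH2AX-positive was set against isotype overlays.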

Compound: CN[C@H]1CN(c2ccc3c(=O)c(C(=O)O)cn(-c4nccs4)c3n2)C[C@@H]1OC [vosaroxin, (+)-1,4-dihydro-7-(trans-3-methoxy-4-methylamino-1-pyrrolidinyl)-4-oxo-1-(2-thiazolyl)-1,8-naphthyridine-3-carboxylic acid]
- Increase in γH2AX (day 1, 2 h postdose, patients with blasts ≥5%): 1.8 fold
- Increase in γH2AX (day 1, 2 h postdose, patients with bone marrow blasts <5% after treatment): 2.6 fold
- Increase in γH2AX (day 8, 2 h postdose, patients with blasts ≥5%): 1.7 fold
- Increase in γH2AX (day 8, 2 h postdose, patients with bone marrow blasts <5% after treatment): 3.8 fold
- Patients with increased γH2AX after the first dose (weekly schedule, 50 mg/m^2 or higher, 2 h postdose day 1): 7 of 10
- Patients with γH2AX higher than at baseline before treatment on day 8 (weekly schedule, day 8 predose): 9 of 10
